Reference: ChEMBL document CHEMBL1137414, “3'-Substituted 7-halogenoindirubins, a new class of cell death inducing agents” (J Med Chem, 2006)

Assays:
SH-SY5Y [1] = assay: Death of human SH-SY5Y cells at 25 uM after 48 hrs by LDH release assay; assay type: functional
In short: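 SH-SY5Y human neuroblastoma cells were grown in DMEM with 2 mM L-glutamine, antibiotics and 10% FCS at 37 °C under 5% CO2. […] Lactate dehydrogenase release was measured 48 h after addition and expressed as percent cell death.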

SH-SY5Y [2] = assay: Survival of human SH-SY5Y cells after 24 hrs by MTS reduction assay; assay type: functional, cell-based
HCT-116 = assay: Survival of human HCT116 cells after 48 hrs by MTS reduction assay; assay type: functional, cell-based
In short: (§1)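 Viability read by MTS reduction. IC50 taken from dose-response curves, triplicate measurements. HCT116 grown in McCoy's 5A with 10% FCS. MDA-MB-231 grown in DMEM with 10% FCS and seeded at 7500 cells/well.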

PC-3 = assay: Survival of human PC3 cells after 48 hrs by MTS reduction assay; assay type: functional, cell-based
A549 = assay: Survival of human A549 cells after 48 hrs by MTS reduction assay; assay type: functional, cell-based
[3] = molecular target: Cyclin-dependent kinase 5/CDK5 activator 1 (Homo sapiens, UniProt Q00535); assay: (§2) Inhibition of mammalian CDK5/p25; assay type: protein-complex assay
Chain of Cyclin-dependent kinase 5/CDK5 activator 1 (Homo sapiens, UniProt Q00535) (Q00535 whole entry, the tested form may be a part): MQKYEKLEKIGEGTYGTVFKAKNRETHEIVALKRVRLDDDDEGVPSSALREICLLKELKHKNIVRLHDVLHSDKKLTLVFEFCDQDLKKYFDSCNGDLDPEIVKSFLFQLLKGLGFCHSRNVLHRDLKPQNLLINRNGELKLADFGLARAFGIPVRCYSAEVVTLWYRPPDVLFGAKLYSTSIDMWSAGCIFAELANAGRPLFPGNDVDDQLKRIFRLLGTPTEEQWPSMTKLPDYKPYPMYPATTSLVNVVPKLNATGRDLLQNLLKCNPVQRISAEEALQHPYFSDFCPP
Chain of Cyclin-dependent kinase 5/CDK5 activator 1 (Homo sapiens, UniProt Q00535) (Q15078 whole entry, further chain, the tested form may be a part): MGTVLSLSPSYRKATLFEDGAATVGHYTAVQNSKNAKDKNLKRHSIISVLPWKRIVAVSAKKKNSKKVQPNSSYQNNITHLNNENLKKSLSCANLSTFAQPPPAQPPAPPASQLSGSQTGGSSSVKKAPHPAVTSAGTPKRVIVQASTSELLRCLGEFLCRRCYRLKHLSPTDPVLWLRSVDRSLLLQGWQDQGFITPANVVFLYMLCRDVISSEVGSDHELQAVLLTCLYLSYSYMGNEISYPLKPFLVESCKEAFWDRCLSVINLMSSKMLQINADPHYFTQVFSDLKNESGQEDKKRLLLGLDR
In short: (§3)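 Recombinant CDK5 and p25, each expressed in E. coli as GST fusions and affinity-purified on glutathione agarose, mixed in equal amounts. Phosphate incorporation onto P81 paper read by scintillation counting, blank subtracted. Activity taken as % of uninhibited. IC50 from dose-response curves.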

[4] = Survival of mouse F1 cells after 48 hrs by MTS reduction assay; conditions: Mus musculus, F1, 48 h
SH-SY5Y [5] = assay: Survival of human SH-SY5Y cells after 48 hrs by MTS reduction assay; assay type: functional, cell-based
SH-SY5Y [6] = assay: Survival of human SH-SY5Y cells at 25 uM by MTS reduction assay; assay type: functional, cell-based; conditions: for viability at 25 µM: Homo sapiens, SH-SY5Y, read-out: Survival
In short: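 Viability was read by MTS reduction and expressed as percent of untreated cells, as the average ± SE of three independent measurements, representative of two independent experiments.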

MDA-MB-231 = assay: Survival of human MDA-MB-231 cells after 48 hrs by MTS reduction assay; assay type: functional, cell-based; in short: as §1
[7] = Inhibition of starfish CDK1/cyclin B in presence of 15 uM ATP; set-up: species or system Marthasterias glacialis
SH-SY5Y [8] = assay: Death of human SH-SY5Y cells in absence of 20 uM Q-VD-OPh by MTS reduction assay; assay type: functional, cell-based
BP8 = assay: Survival of […] AhR -/- BP8 cells after 48 hrs by MTS reduction assay; assay type: functional, cell-based
HEK293 = assay: Survival of human HEK293 cells after 48 hrs by MTS reduction assay; assay type: functional, cell-based
Huh-7 = assay: Survival of human Huh7 cells after 48 hrs by MTS reduction assay; assay type: functional, cell-based
[9] = molecular target: Cyclin-dependent kinase 5/CDK5 activator 1 (Homo sapiens, UniProt Q00535+Q15078); assay: as §2; assay type: protein-complex assay; in short: as §3
Chain of Cyclin-dependent kinase 5/CDK5 activator 1 (Homo sapiens, UniProt Q00535+Q15078) (Q00535 whole entry): as the sequence (Q00535 whole entry, the tested form may be a part) above
Chain of Cyclin-dependent kinase 5/CDK5 activator 1 (Homo sapiens, UniProt Q00535+Q15078) (Q15078 whole entry): as the sequence (Q15078 whole entry, further chain, the tested form may be a part) above

F1 (hepatoma cell line) = assay: Survival of mouse F1 cells after 48 hrs by MTS reduction assay; conditions: F1
SH-SY5Y [10] = assay: Death of human SH-SY5Y cells in presence of 20 uM Q-VD-OPh by MTS reduction assay; assay type: functional, cell-based
HT-29 = assay: Survival of human HT29 cells after 48 hrs by MTS reduction assay; assay type: functional, cell-based
[11] = molecular target: Glycogen synthase kinase-3 (Homo sapiens, UniProt P49840+P49841); assay: Inhibition of porcine brain GSK3alpha/beta; conditions: Sus scrofa
Chain of Glycogen synthase kinase-3 (P49840 whole entry, looked up): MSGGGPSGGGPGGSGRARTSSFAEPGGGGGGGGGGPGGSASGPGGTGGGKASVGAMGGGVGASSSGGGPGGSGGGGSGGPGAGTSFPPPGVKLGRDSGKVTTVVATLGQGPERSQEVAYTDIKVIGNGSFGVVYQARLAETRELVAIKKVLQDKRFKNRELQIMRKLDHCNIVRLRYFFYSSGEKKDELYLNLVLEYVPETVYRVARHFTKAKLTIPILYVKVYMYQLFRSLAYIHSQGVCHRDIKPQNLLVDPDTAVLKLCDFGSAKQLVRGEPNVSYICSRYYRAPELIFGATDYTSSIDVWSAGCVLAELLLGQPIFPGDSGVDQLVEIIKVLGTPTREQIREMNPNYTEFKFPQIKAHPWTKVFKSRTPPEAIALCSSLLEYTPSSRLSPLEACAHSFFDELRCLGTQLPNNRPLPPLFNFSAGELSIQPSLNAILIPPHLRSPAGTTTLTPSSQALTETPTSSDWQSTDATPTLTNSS
Chain of Glycogen synthase kinase-3 (P49841 whole entry, looked up): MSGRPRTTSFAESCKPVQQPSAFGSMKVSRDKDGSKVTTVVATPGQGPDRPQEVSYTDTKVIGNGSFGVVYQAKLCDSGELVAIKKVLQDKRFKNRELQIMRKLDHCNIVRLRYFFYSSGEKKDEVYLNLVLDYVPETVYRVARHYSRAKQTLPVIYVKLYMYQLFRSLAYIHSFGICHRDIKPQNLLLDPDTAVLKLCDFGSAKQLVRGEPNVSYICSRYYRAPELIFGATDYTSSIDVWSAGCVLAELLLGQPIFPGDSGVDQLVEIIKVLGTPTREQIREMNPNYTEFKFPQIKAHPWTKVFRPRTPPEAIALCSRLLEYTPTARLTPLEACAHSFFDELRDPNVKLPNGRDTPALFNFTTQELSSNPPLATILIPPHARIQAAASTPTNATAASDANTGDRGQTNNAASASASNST

[12] = Homo sapiens, SH-SY5Y, read-out: IC50

SMILES	Activity (SH-SY5Y [1]) [%]	IC50 (SH-SY5Y [2]; Homo sapiens, SH-SY5Y, 24 h) [µM]	IC50 (HCT-116; Homo sapiens, HCT-116, 48 h) [µM]	IC50 (PC-3; Homo sapiens, PC-3, 48 h) [µM]	IC50 (A549; Homo sapiens, A549, 48 h) [µM]	IC50 [3] [µM]	IC50 [4] [µM]	IC50 (SH-SY5Y [5]; Homo sapiens, SH-SY5Y, 48 h) [µM]	viability at 25 µM (SH-SY5Y [6]) [%]	IC50 (MDA-MB-231; Homo sapiens, MDA-MB-231, 48 h) [µM]	IC50 [7] [µM]	IC50 (SH-SY5Y [8]; sh-sy5y, read-out: IC50) [µM]	IC50 (BP8; Mus musculus, BP8, 48 h) [µM]	IC50 (HCT-116; hct-116) [µM]	Survival (SH-SY5Y [6]) [%]	IC50 (HEK293; hek293) [µM]	IC50 (HT-29; ht-29) [µM]	IC50 (Huh-7; huh-7) [µM]	IC50 (SH-SY5Y [10]; Homo sapiens, SH-SY5Y) [µM]	IC50 (SH-SY5Y [8]; [12]) [µM]	other results
Cl.Oc1[nH]c2c(Br)cccc2c1C1=Nc2ccccc2/C1=N\OCCN1CCCC1	80	3.1	3.8	30	16	> 10	3.1	2	12	> 30	> 100	2.8	> 30								IC50 (HEK293; Homo sapiens, HEK293, 48 h): > 30 µM; IC50 (Huh-7; Homo sapiens, Huh-7, 48 h): 13.6 µM
Oc1[nH]c2c(Br)cccc2c1C1=Nc2ccccc2/C1=N\OCCN1CCNCC1	94													5.4	3	5	6.3	5.3			IC50 (SH-SY5Y [2]; sh-sy5y): 10.5 µM; IC50 (PC-3; pc-3): 6.1 µM; IC50 (A549; a549): 5.9 µM; IC50 [9]: > 10 µM; IC50 (F1 (hepatoma cell line)): 1.7 µM; IC50 (SH-SY5Y [10]; sh-sy5y): 10.3 µM; IC50 (SH-SY5Y [5]; sh-sy5y): 6.2 µM; IC50 (MDA-MB-231; mda-mb-231): 5.3 µM; IC50 (SH-SY5Y [8]): 10 µM; IC50 (BP8; bp8): 5.6 µM
Cl.Cn1c(O)c(C2=Nc3ccccc3/C2=N\OCCN2CCCC2)c2cccc(Br)c21	94	7.3		19	14.6	> 10	2.9	4			> 10			5.1	1	8	5.4	5.6	13	5	IC50 (MDA-MB-231; mda-mb-231): 12 µM; IC50 (BP8; bp8): 7.5 µM
Cl.Cl.Oc1[nH]c2c(Br)cccc2c1C1=Nc2ccccc2/C1=N\OCCN1CCNCC1	100	6	5.1	6	6	> 10	1.4	6	3	5.1	> 10		5.4			1.9	1.9	2	6.8	6.2	
Cn1c(O)c(C2=Nc3ccccc3/C2=N\OCCN2CCCC2)c2cccc(Br)c21	78											6.1		13.6	15	21.4	19.8	18.8			IC50 (SH-SY5Y [2]; sh-sy5y): 7.8 µM; IC50 (PC-3; pc-3): 21.6 µM; IC50 (A549; a549): 21 µM; IC50 [9]: > 10 µM; IC50 (F1 (hepatoma cell line)): 5.6 µM; IC50 (SH-SY5Y [10]; sh-sy5y): > 25 µM; IC50 (SH-SY5Y [5]; sh-sy5y): 5 µM; IC50 (MDA-MB-231; mda-mb-231): 26.8 µM; IC50 (BP8; bp8): 18.8 µM
CN(C)CCO/N=C1/C(c2c(O)[nH]c3c(Br)cccc23)=Nc2ccccc21.Cl	84	2.1		15		> 10		1		18.8	> 10		> 30	2	5	3	2.4		> 25	1.1	IC50 (A549; a549): 5.8 µM; IC50 (F1 (hepatoma cell line)): 1.7 µM; IC50 (Huh-7; Homo sapiens, Huh-7, 48 h): 11.2 µM
O=Nc1c(-c2c(O)[nH]c3c(Cl)cccc23)[nH]c2ccccc12	92	14				6		12	7		3.7								11	10	IC50 [11]: 21 µM
CN(C)CCO/N=C1/C(c2c(O)n(C)c3c(Br)cccc23)=Nc2ccccc21.Cl	80	21	15.7	25	20.8	> 10	5.4	9		17.8	> 10	11	19		4						IC50 (HEK293; Homo sapiens, HEK293, 48 h): 18.8 µM; IC50 (Huh-7; Homo sapiens, Huh-7, 48 h): 18 µM
O=Nc1c(-c2c(O)[nH]c3c(Br)cccc23)[nH]c2ccccc12	94	8	6.2	19.8	21.8		8	7.1	4	10.5			19.4						7	7	IC50 (HEK293; Homo sapiens, HEK293, 48 h): 12.3 µM; IC50 (HT-29; Homo sapiens, HT-29, 48 h): 21.2 µM; IC50 (Huh-7; Homo sapiens, Huh-7, 48 h): 9 µM
CN(C)CCO/N=C1/C(c2c(O)[nH]c3c(Br)cccc23)=Nc2ccccc21	86											1.5		6.5	1	14.4	21.8	19.6			IC50 (SH-SY5Y [2]; sh-sy5y): 4.1 µM; IC50 (PC-3; pc-3): 27.2 µM; IC50 (A549; a549): 21.8 µM; IC50 [9]: > 10 µM; IC50 (F1 (hepatoma cell line)): 5.5 µM; IC50 (SH-SY5Y [5]; sh-sy5y): 2 µM; IC50 (MDA-MB-231; mda-mb-231): 26.4 µM; IC50 (BP8; bp8): 19.5 µM
